Legend:
[1] = molecular target: T1, Sphingosine 1-phosphate receptor 1 (Homo sapiens, UniProt P21453); assay: Agonist activity at human S1P1 receptor expressed in CHO-K1 cells assessed as increase in S1P-stimulated calcium influx preincubated for 5 mins followed by S1P stimulation measured every 3 secs by fluorescence method; type: functional, cell-based
Method in brief: (§1)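 Fura2 Ca2+ assay in CHO-K1 cells stably expressing human S1P1 or S1P3. Cells were loaded with 5 μM Fura2-AM in Ham's F12 (10% FBS, 20 mM HEPES pH 7.4, 2.5 mM probenecid) for 60 min at 37 °C, then washed. After a 30 s baseline, compound was added (0.1 nM–30 μM final, DMSO), then 100 nM S1P 5 min later. Ratio read every 3 s (ex 340/380, em 500 nm). Increase ratio (%) = B/A×100 against the DMSO-well S1P peak; EC50 taken from the concentration series; mean of ≥2 data points.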

[2] = molecular target: Sphingosine 1-phosphate receptor 3 (Homo sapiens, UniProt Q99500); assay: Agonist activity at human S1P3 receptor expressed in CHO-K1 cells assessed as increase in S1P-stimulated calcium influx preincubated for 5 mins followed by S1P stimulation measured every 3 secs by fluorescence method; type: cell-based
Homo sapiens = organism: Homo sapiens; assay: Selectivity ratio of EC50 for human S1P3 receptor to EC50 for human S1P1 receptor; method in brief: as §1
[3] = molecular target: T1, Sphingosine 1-phosphate receptor 1; assay: Agonist activity at human S1P1 receptor expressed in CHO-K1 cells assessed as inhibition of forskolin-stimulated cAMP accumulation after 30 mins by ELISA; type: functional, cell-based
[4] = molecular target: Sphingosine 1-phosphate receptor 5 (Homo sapiens, UniProt Q9H228); assay: Agonist activity at human S1P5 receptor expressed in CHO-K1 cells assessed as inhibition of forskolin-stimulated cAMP accumulation after 30 mins by ELISA; type: functional, cell-based
Mus musculus [5] = assay: Decrease in peripheral lymphocyte levels in po dosed BALB/c mouse at 4 hrs by automated hematology analyzer; type: functional
Method in brief: (§2)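 Compound given orally to 6-week-old male BALB/c mice. At 4 or 24 h, blood was taken from the abdominal aorta under ether anaesthesia and lymphocytes counted on an automated haematology analyser. Counts expressed as % of the vehicle-group mean; ED50 is the dose lowering counts to 50%. One experiment, five mice.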

Mus musculus [6] = assay: Decrease in peripheral lymphocyte levels in po dosed BALB/c mouse at 24 hrs by automated hematology analyzer; type: functional; method in brief: as §2
[7] = molecular target: S1P3 receptor (sphingosine 1-phosphate receptor 3) (Homo sapiens, UniProt Q99500); assay: Agonist activity at human S1P3 receptor expressed in CHO-K1 cells assessed as increase in S1P-stimulated calcium influx at 30 uM preincubated for 5 mins followed by S1P stimulation measured every 3 secs by fluorescence method relative to control; type: cell-based; conditions: CHO-K1 cells expressing human S1P3 receptor, read-out: max activation; method in brief: as §1
[8] = Protein binding in cynomolgus monkey serum at 50 to 5000 ng/ml after 10 mins by ultracentrifugation method; type: ADME, cell-free, Macaca fascicularis; conditions: read-out: PB
Method in brief: (§3)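 Serum protein binding measured at compound concentrations of 50, 500 and 5,000 ng/mL. Mean of four binding experiments.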

[9] = Protein binding in Lewis rat serum at 50 to 5000 ng/ml after 10 mins by ultracentrifugation method; type: ADME, cell-free; conditions: read-out: PB; method in brief: as §3
[10] = Metabolic stability in mouse liver microsomes assessed as parent compound remaining after 2 hrs by radio-HPLC method; type: ADME, microsome; conditions: read-out: Stability
Method in brief: (§4)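 Tritium-labelled compound incubated for 2 h in liver microsomes of each species. Read-out was % of unchanged form remaining; mean of two experiments.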

[11] = Metabolic stability in Sprague-Dawley rat liver microsomes assessed as parent compound remaining after 2 hrs by radio-HPLC method; type: ADME, microsome; conditions: read-out: Stability; method in brief: as §4
[12] = Metabolic stability in cynomolgus monkey liver microsomes assessed as parent compound remaining after 2 hrs by radio-HPLC method; type: ADME, Macaca fascicularis, microsome; conditions: read-out: Stability; method in brief: as §4
[13] = Metabolic stability in human liver microsomes assessed as parent compound remaining after 2 hrs by radio-HPLC method; type: ADME, microsome; conditions: read-out: Stability; method in brief: as §4
[14] = Protein binding in mouse serum at 50 to 5000 ng/ml after 10 mins by ultracentrifugation method; type: ADME, cell-free; conditions: read-out: PB; method in brief: as §3
[15] = Protein binding in Sprague-Dawley rat serum at 50 to 5000 ng/ml after 10 mins by ultracentrifugation method; type: ADME, cell-free; conditions: read-out: PB; method in brief: as §3
[16] = Protein binding in human serum at 50 to 5000 ng/ml after 10 mins by ultracentrifugation method; type: ADME, cell-free; conditions: read-out: PB; method in brief: as §3

T1 sequence (P21453 whole entry): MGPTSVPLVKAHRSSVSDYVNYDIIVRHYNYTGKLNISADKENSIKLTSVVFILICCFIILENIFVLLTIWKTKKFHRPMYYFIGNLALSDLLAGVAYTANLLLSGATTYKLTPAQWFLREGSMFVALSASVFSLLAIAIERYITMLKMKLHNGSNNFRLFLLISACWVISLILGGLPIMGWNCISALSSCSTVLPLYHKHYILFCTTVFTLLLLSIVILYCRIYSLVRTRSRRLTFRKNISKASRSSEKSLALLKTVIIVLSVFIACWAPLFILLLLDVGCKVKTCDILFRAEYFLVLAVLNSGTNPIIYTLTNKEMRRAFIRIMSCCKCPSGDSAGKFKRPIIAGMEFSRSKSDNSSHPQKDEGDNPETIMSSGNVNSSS
Sequence of Sphingosine 1-phosphate receptor 3 (Q99500 whole entry): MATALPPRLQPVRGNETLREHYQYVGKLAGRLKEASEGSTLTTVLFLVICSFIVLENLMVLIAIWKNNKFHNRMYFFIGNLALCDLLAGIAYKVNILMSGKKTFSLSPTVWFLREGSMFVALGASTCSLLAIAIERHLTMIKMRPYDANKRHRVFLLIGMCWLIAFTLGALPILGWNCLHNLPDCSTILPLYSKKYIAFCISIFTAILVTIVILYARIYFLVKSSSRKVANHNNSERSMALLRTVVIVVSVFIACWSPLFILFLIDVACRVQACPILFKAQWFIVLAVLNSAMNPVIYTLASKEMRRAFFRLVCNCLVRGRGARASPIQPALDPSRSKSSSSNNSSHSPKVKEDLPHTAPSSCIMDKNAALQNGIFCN
Sequence of Sphingosine 1-phosphate receptor 5 (Q9H228 whole entry): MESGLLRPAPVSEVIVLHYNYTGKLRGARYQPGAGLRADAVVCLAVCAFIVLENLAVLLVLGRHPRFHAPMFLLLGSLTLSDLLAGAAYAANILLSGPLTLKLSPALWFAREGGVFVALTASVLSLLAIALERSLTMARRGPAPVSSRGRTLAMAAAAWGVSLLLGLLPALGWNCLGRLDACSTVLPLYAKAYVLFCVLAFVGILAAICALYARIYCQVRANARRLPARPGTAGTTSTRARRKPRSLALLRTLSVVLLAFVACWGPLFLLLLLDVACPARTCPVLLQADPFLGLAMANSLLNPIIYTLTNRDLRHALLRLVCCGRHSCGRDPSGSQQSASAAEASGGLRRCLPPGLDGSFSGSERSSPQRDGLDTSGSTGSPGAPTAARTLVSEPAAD
Sequence of S1P3 receptor (sphingosine 1-phosphate receptor 3) (Q99500 whole entry): as the sequence (Q99500 whole entry) above

| EC50 [1] [nM] | EC50 [2] [nM] | Ratio EC50 (Homo sapiens) | SMILES | ED50 (Mus musculus [5]) [mg/kg] | other results |
| --- | --- | --- | --- | --- | --- |
| 1.2 | > 30000 | > 25000 | CCCc1ccc(COc2ccc3c(c2C)CCC(CN2CC(C(=O)O)C2)=C3C)c(OC)n1 | 0.017 | EC50 [3]: 0.19 nM; EC50 [4]: 0.92 nM; ED50 (Mus musculus [6]): 0.048 mg/kg |
| 540 | > 30000 | > 56 | CCCc1ccc(COc2cc3c(cc2C)C(C)=C(CN2CC(C(=O)O)C2)CC3)c(OC)c1 |  |  |
| 3 | 4000 | 1300 | COc1cc(COc2ccc3c(c2)CCC(CN2CC(C(=O)O)C2)=C3C)ccc1CC(C)C | 0.034 |  |
| 1.2 | > 30000 | > 25000 | CCCc1ccc(COc2ccc3c(c2C)CCC(CN2CC(C(=O)O)C2)=C3C)c(OC)c1 | 0.032 | EC50 [3]: 0.072 nM; EC50 [4]: 0.98 nM; ED50 (Mus musculus [6]): 0.072 mg/kg |
| 1.4 | > 30000 | > 21000 | COc1cc(C)ccc1COc1ccc2c(c1)CCC(CN1CC(C(=O)O)C1)=C2C | > 0.1 |  |
| 6.6 | > 30000 | > 4500 | COc1cc(CC(C)(C)O)ccc1COc1ccc2c(c1)CCC(CN1CC(C(=O)O)C1)=C2C | 0.16 |  |
| 1 | 9300 | 9300 | COc1cc(CC(C)C)ccc1COc1ccc2c(c1)CCC(CN1CC(C(=O)O)C1)=C2C | 0.0092 | ED50 (Mus musculus [6]): 0.04 mg/kg |
| 0.58 | > 30000 | > 52000 | CCc1ccc(COc2ccc3c(c2)CCC(CN2CC(C(=O)O)C2)=C3C)c(OC)c1 | 0.026 | ED50 (Mus musculus [6]): 0.3 mg/kg |
| 3.5 | > 30000 | > 8600 | CCCCc1ccc(COc2ccc3c(c2)CCC(CN2CC(C(=O)O)C2)=C3C)c(OC)c1 | 0.09 | ED50 (Mus musculus [6]): 0.18 mg/kg |

Continued, compound first:

| SMILES | EC50 [1] [nM] | EC50 [2] [nM] | Ratio EC50 (Homo sapiens) | ED50 (Mus musculus [5]) [mg/kg] | other results |
| --- | --- | --- | --- | --- | --- |
| CCCc1cc(OC)c(COc2ccc3c(c2)CCC(CN2CC(C(=O)O)C2)=C3C)cn1 | 57 | > 30000 | > 530 | > 0.1 |  |
| CC1=C(CN2CC(C(=O)O)C2)CCc2cc(OCc3ccc(CC(C)C)cc3F)ccc21 | 2.6 | > 30000 | > 12000 | 0.073 |  |
| CC1=C(CN2CC(C(=O)O)C2)CCc2cc(OCCC3CCCc4ccccc43)ccc21 (configuration not stated) | 97 | > 30000 | > 310 |  |  |
| CC1=C(CN2CC(C(=O)O)C2)CCc2cc(OCc3ccc4ccccc4c3)ccc21 | 54 | > 10000 | > 190 |  |  |
| CC1=C(CN2CC(C(=O)O)C2)CCc2cc(OCc3ccc(CC(C)C)cc3)ccc21 | 5 | > 30000 | > 6000 | 0.39 | Emax at 3 s, 30 µM [7]: < 50% |
| CC1=C(CN2CC(C(=O)O)C2)CCc2cc(OCC3Cc4ccccc4C3)ccc21 | 7.9 | > 30000 | > 3800 | > 1 |  |
| CCCc1ccc(COc2ccc3c(c2)CCC(CN2CC(C(=O)O)C2)=C3C)c(OC)n1 | 0.58 | 6800 | 12000 | 0.011 |  |
| CC1=C(CN2CC(C(=O)O)C2)CCc2cc(OCc3ccc(CC(C)C)cc3C)ccc21 | 13 | > 30000 | > 2300 | 0.23 |  |
| CC1=C(CN2CC(C(=O)O)C2)CCc2cc(OCc3ccc(CC(C)C)cc3Cl)ccc21 | 4.5 | > 30000 | > 6700 | 0.19 |  |
| CC1=C(CN2CC(C(=O)O)C2)CCc2cc(OCC3CCc4ccccc4C3)ccc21 (configuration not stated) | 19 | > 30000 | > 1600 |  |  |
| CC1=C(CN2CC(C(=O)O)C2)CCc2cc(OCCCc3ccccc3)ccc21 |  |  | 1700 | 0.4 |  |
| CC1=C(CN2CC(C(=O)O)C2)CCc2cc(OCCC3CCc4ccccc43)ccc21 (configuration not stated) | 1.7 | 5500 | > 3200 | > 1 |  |
| [3H]C(C1=C(C)c2ccc(OCc3ccc(CCC)cc3OC)cc2CC1)N1CC(C(=O)O)C1 (configuration not stated) |  |  |  |  | fraction unbound at 10 min [8]: 0.027 to 0.029; fraction unbound at 10 min [9]: 0.023 to 0.028; remaining at 2 h [10]: 93.3%; remaining at 2 h [11]: 92.6%; remaining at 2 h [12]: 94.1%; remaining at 2 h [13]: 95.2%; fraction unbound at 10 min [14]: 0.029 to 0.038; fraction unbound at 10 min [15]: 0.018 to 0.023; fraction unbound at 10 min [16]: 0.029 to 0.032 |

Reference: ChEMBL document CHEMBL4028892, “Discovery of a 1-Methyl-3,4-dihydronaphthalene-Based Sphingosine-1-Phosphate (S1P) Receptor Agonist Ceralifimod (ONO-4641). A S1P1 and S1P5 Selective Agonist for the Treatment of Autoimmune Diseases” (J Med Chem, 2017)
